Columns and labels:
[1] = Initial concentration in CD-1 mouse at 1 mg/kg, iv or 5 mg/kg, po administered as single dose; assay type: ADME, organism-based; conditions: in vivo
Outline: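 Female CD-1 mice, single dose. Oral formulation: 70% PEG300/30% (5% dextrose in water) at 0.5 mg/mL. Intravenous formulation: 5% DMSO/10% cremophor/85% water at 0.25 mg/mL. Parameters from non-compartmental analysis.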

Mus musculus = experiment: Dose normalized AUC (0 to infinity) in CD-1 mouse at 5 mg/kg, po administered as single dose; assay type: ADME, organism-based; conditions: in vivo

For `CCCNC(=O)N1[C@H](C#N)[C@H](c2ccc(-c3ccc(C(F)(F)F)c(C(F)(F)F)c3)cc2)[C@H]1CO`, which C0 [1] is on record?
The C0 was 4.9 µM.

What about the AUC/dose (Mus musculus) of the same molecule?
The AUC/dose was greater than 54.3 µM·h.
